Consider 1 compound from ChEMBL document CHEMBL1177799 (Bioorg Med Chem Lett, 2010).

The target of one data set is T1, Adenosine receptor A3 (Homo sapiens, UniProt P0DMS8).
T1 sequence (P0DMS8 whole entry): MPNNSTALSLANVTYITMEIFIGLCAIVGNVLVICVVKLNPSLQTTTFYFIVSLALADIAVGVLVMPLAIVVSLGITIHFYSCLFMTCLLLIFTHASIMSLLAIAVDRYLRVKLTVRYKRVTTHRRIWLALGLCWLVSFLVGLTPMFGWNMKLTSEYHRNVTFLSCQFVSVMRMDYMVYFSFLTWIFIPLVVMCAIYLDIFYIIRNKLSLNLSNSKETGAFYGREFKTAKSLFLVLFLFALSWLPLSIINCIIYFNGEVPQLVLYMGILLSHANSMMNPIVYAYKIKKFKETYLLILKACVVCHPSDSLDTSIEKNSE
As to the kind of experiment: Binding affinity to adenosine A3 receptor.

For the next data set, the target named is Adenosine receptor A2a (Homo sapiens, UniProt P29274). The data set is described as follows: Displacement of [3H]-ZM241385 from human adenosine A2A receptor expressed in CHO-K1 cells after 1 hr by scintillation counting. The data set is classed as cell-based. On the technique in general: Displacement assays read how much labelled ligand stays bound in the presence of the test substance.
Chain of Adenosine receptor A2a (P29274 whole entry): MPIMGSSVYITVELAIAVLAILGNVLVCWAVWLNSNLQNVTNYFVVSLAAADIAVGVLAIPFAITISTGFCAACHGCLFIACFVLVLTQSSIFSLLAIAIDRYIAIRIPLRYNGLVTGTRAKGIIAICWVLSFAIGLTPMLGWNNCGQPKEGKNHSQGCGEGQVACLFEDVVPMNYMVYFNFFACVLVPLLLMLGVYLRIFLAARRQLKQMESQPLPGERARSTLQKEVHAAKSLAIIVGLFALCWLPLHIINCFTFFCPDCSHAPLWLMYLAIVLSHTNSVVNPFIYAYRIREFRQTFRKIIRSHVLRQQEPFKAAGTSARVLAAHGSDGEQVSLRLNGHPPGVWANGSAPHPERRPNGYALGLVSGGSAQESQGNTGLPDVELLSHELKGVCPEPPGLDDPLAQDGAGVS

A short description of data set [1]: Half life in Han Wistar rat at 50 mg/kg, po up to 24 hrs by LC-MS analysis. It counts as ADME, organism-based. The arrangement: dose 50 mg/kg, route oral. The conditions noted are these: in vivo. The procedure, abridged: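 Male Han Wistar rats (n = 4 per route): iv 2.5 mg/kg via tail vein in DMA/PEG 400/40% HPBCD/H2O, or po 50 mg/kg in Capmul PG8 by intubation tube. Plasma sampled up to 24 h after dosing, drug levels measured by LC–MS.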

Data set [2] in a line: Extrapolated AUC in Han Wistar rat at 50 mg/kg, po up to 24 hrs by LC-MS analysis. It counts as ADME, organism-based. The arrangement: time < 24 hr, dose 50 mg/kg, route oral. Conditions: in vivo.
Data set [3] has as its target T2, Adenosine receptor A2b (Homo sapiens, UniProt P29275).
T2 sequence (P29275 whole entry): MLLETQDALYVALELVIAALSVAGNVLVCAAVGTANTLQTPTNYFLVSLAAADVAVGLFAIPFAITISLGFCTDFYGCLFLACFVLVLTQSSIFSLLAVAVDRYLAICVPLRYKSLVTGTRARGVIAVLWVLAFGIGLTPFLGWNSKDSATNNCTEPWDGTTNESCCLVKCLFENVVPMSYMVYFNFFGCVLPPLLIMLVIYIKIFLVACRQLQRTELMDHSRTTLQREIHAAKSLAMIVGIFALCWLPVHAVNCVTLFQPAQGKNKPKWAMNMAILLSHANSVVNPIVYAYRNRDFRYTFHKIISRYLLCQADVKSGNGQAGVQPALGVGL
The data set is described as follows: Displacement of [3H]ZM241385 from human adenosine A2B receptor expressed in CHO cells after 1 hr by scintillation counting. The data set is classed as cell-based. The procedure, abridged:
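Whole CHO cells expressing human A2B receptor, harvested mechanically from 80% confluent flasks, frozen, then resuspended in assay buffer on assay day. Competition against [3H]ZM241385 (30 nM final), 1 h at room temperature with shaking. Harvest on 0.5% polyethyleneimine-treated filter plates, air-dried, scintillation counting.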

Data set [4] in a line: Clearance in Han Wistar rat at 2.5 mg/kg, iv up to 24 hrs by LC-MS analysis. The data set is classed as ADME, organism-based. Also on record: dose 2.5 mg/kg, route intravenous. The conditions noted are these: in vivo. The procedure, abridged: (§1)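 Male Han Wistar rats (n = 4) received a single 2.5 mg/kg intravenous tail-vein injection in DMA/PEG 400/40% HPBCD/H₂O. Plasma was sampled up to 24 h after dosing, and plasma drug levels were measured by LC–MS to derive the PK parameters.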

In another data set the target is T3, Adenosine receptor A1 (Homo sapiens, UniProt P30542).
T3 sequence (P30542 whole entry): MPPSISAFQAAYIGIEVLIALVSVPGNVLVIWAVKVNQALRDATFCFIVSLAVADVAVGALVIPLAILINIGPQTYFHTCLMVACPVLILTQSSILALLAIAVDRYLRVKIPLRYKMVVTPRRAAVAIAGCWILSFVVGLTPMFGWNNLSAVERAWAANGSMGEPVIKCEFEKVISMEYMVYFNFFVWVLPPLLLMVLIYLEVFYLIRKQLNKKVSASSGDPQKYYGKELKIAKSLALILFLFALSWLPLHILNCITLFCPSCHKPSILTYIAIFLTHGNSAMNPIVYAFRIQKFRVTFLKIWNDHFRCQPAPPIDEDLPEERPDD
As to the kind of experiment: Displacement of [3H]-DPCPX from human adenosine A1 receptor expressed in CHO-K1 cells after 1 hr by scintillation counting. The data set is classed as cell-based. The procedure, abridged: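 Commercial human A1 membranes (10 µg/well) in HEPES 50 mM, NaCl 100 mM, MgCl2 1 mM buffer; competition against [3H]-DPCPX (4.8 nM final), 1 h at room temperature with orbital shaking. Filtration harvest on polyethyleneimine-treated (0.5%) glass-fibre plates, air-dried, scintillation counting.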

Data set [5] can be described thus: Extrapolated AUC in Han Wistar rat at 2.5 mg/kg, iv up to 24 hrs by LC-MS analysis. The arrangement: time < 24 hr, dose 2.5 mg/kg, route intravenous. It counts as ADME, organism-based. Conditions: in vivo.
Data set [6] deals with T2, Adenosine receptor A2b. The data set is described as follows: Antagonist activity at human adenosine A2B receptor expressed in CHO cells assessed as inhibition of adenosine-induced cAMP production. The data set is classed as functional, cell-based. The procedure, abridged: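 CHO cells stably transfected with human A2B receptor, grown overnight as monolayer (7500 cells/well), washed with Krebs buffer, then exposed to compounds in Krebs buffer (final DMSO 1.1%) for 20–25 min. Wells emptied, cells lysed and cAMP measured with an enzyme-fragment complementation cAMP kit for adherent cells.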
Background: Cyclic AMP is a second messenger, typically raised through Gs and lowered through Gi signalling.

Data set [7] can be described thus: Volume of distribution in Han Wistar rat at 2.5 mg/kg, iv up to 24 hrs by LC-MS analysis. It counts as ADME, organism-based. The arrangement: dose 2.5 mg/kg, route intravenous. The conditions noted are these: in vivo. The procedure, abridged:
as §1

Data set [8] is described as follows: Cmax in Han Wistar rat at 50 mg/kg, po up to 24 hrs by LC-MS analysis. Also on record: dose 50 mg/kg, route oral. The data set is classed as ADME, organism-based. Conditions: in vivo.

As usually defined, the Ki is a measure of affinity in units of concentration, obtained from inhibition or displacement. As a reminder, the half-life is the time in which the quantity being followed falls by half. A lower half-life goes with fast loss. Broadly, the AUC is concentration integrated over time. In general, clearance refers to the rate of elimination divided by the concentration. A word on the IC50: it is the concentration that gives 50% inhibition. As usually defined, the Vd is a proportionality between amount in the body and measured concentration, not a real space. The low end stands for confinement near the circulation, the high end for extensive tissue distribution. What is called Cmax is the highest concentration seen after dosing. `CCN(C(C)=O)c1ccc(OC)c2nc(NC(=O)c3ccnn3C)sc12`: the inhibition constant Ki worked out at 0.08 µM at Adenosine receptor A3, 0.051 µM at Adenosine receptor A2a, 0.008 µM at Adenosine receptor A2b [3] and 0.1 µM at Adenosine receptor A1. This compound also gave a half-life in data set [1] of 2.1 h. Moreover, the AUC at 24 h is 74400 ng·h/mL in [2] and 929 ng·h/mL in [5]. Moreover, in data set [4], the clearance came out at 46 mL/min/kg. Also, the IC50 at Adenosine receptor A2b [6] was found to be 0.021 µM. Also, the Vd in data set [7] stood at 3 L/kg. This compound also displayed a Cmax in [8] of 7420 ng/mL.
